Reference: ChEMBL document CHEMBL1765044, “3-Hydroxypyrimidine-2,4-diones as an inhibitor scaffold of HIV integrase” (J Med Chem, 2011)
pEC50, pIC50: −log10 of the molar value.

Columns and labels:
[1] = tested on: Human immunodeficiency virus 1; experiment: Antiviral activity against Human immunodeficiency virus 1 3B infected in human CEM-SS cells assessed as cytoprotection against virus-induced toxicity at 10 uM after 6 days by MTS assay; type: functional
Procedure, shortened: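 Single-concentration screen at 10 μM, run only on compounds with strand-transfer IC50 ≤10 μM. CPE reduction (%) and cell viability (%) assessed by MTS; AZT positive control.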

[2] = Inhibition of HIV recombinant integrase strand transfer activity expressed in Escherichia coli after 60 mins using [32P]-labeled oligonucleotide substrate by densitometric analysis; set-up: species or system Human immunodeficiency virus
[3] = Inhibition of Human immunodeficiency virus recombinant integrase 3'-processing activity expressed in Escherichia coli after 60 mins using [32P]-labeled oligonucleotide substrate by densitometric analysis
[4] = tested on: Human immunodeficiency virus 1; experiment: Antiviral activity against Human immunodeficiency virus 1 3B infected in CEM-SS cells assessed as reduction in virus-induced cytopathic effect at 10 uM after 6 days; type: functional; set-up: scale not given: the % may be the effect or the level left
Procedure, shortened: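 CEM-SS cells were mixed with pre-titered HIV-1 IIIB and the compound at a single 10 μM and incubated for 6 days. Virus dose was set to give 70–95% viability loss in virus-control wells. CPE reduction (cytoprotection) and cell viability were read by MTS. Plates included cell, virus, compound-toxicity and colorimetric control wells, with AZT as positive control.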

CEM-SS = experiment: (§1) Cytotoxicity against human CEM-SS cells infected with Human immunodeficiency virus 1 3B after 6 days by MTS assay; type: cell-based; conditions: cem-ss, 144 h
Procedure, shortened: (§2)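 CEM-SS cells mixed with pre-titered HIV-1 IIIB (titer chosen so virus-control wells lose 70–95% viability) plus compound in dose response, incubated 6 days. Viability read by MTS; controls are cells alone, cells+virus, cells+compound and compound alone. EC50 is the concentration protecting 50% against virus-induced loss; CC50 is the concentration killing 50% of cells; TI = CC50/EC50. AZT used as positive control.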

[5] = tested on: Human immunodeficiency virus 1; experiment: Antiviral activity against Human immunodeficiency virus 1 3B infected in CEM-SS cells assessed as inhibition of viral replication after 6 days; type: functional, organism-based; conditions: 144 h; procedure, shortened: as §2
[6] = Therapeutic index, ratio of CC50 for human CEM-SS cells to EC50 for Human immunodeficiency virus 1 3B; type: cell-based; conditions: read-out: TI
Procedure, shortened: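 CEM-SS cells mixed with HIV-1 IIIB and compound, incubated 6 days; virus pre-titered so control wells lose 70–95% viability. Cytoprotection (EC50) and cytotoxicity in uninfected compound-only wells (CC50) read by MTS from dose-response. TI calculated as CC50/EC50. Controls: cells only, virus only, and compound only (colorimetric). AZT served as positive control.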

[7] = tested on: Human immunodeficiency virus 1; experiment: Fold resistance, ratio for Human immunodeficiency virus 1 NL4-3 reverse transcriptase Y181C mutant to wild-type Human immunodeficiency virus 1 NL4-3 reverse transcriptase
Procedure, shortened: (§3)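 HIV-1 NL4-3 strains carrying the reverse transcriptase K103N or Y181C mutation were tested in MAGI R5 cells, with the NNRTI TNK-651 as control. Fold-resistance is the mutant/wild-type ratio.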

[8] = tested on: Human immunodeficiency virus 1; experiment: Fold resistance, ratio for Human immunodeficiency virus 1 NL4-3 reverse transcriptase K103N mutant to wild-type Human immunodeficiency virus 1 NL4-3 reverse transcriptase; procedure, shortened: as §3
[9] = tested on: Human immunodeficiency virus 1; conditions: NL4-3
[10] = tested on: Human immunodeficiency virus 1; conditions: NL4-3; remark: listed apart in the source
[11] = tested on: Human immunodeficiency virus 1; experiment: Ratio of IC50 for Human immunodeficiency virus 1 NL4-3 integrase Y143R mutant to IC50 for wild-type Human immunodeficiency virus 1 NL4-3 integrase
Procedure, shortened: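 Recombinant HIV-1 integrase (wild type or mutant) was expressed in E. coli, with 10% glycerol in all buffers. Reactions were stopped with EDTA/formamide dye. IC50 came from a logistic nonlinear fit; the ratio is IC50 mutant/WT from two independent experiments.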

[12] = tested on: Human immunodeficiency virus 1; experiment: Fold resistance, ratio of EC50 for raltegravir-resistant Human immunodeficiency virus 1 1556-1 expressing integrase Y143C mutant to EC50 for raltegravir-resistant Human immunodeficiency virus 1 1556-1 expressing wild-type integrase; type: functional
[13] = Cytotoxicity against human MT4 cells infected with raltegravir-resistant Human immunodeficiency virus 1 8070-2; type: cell-based; conditions: MT4 cells infected with raltegravir-resistant HIV-1 8070-2, read-out: TC50 (the source's name)
[14] = as §1; type: cell-based; conditions: CEM-SS cells infected with HIV-1 3B, read-out: TC50; procedure, shortened: as §2
[15] = Cytotoxicity against human MT4 cells infected with raltegravir-resistant Human immunodeficiency virus 1 1556-1; type: cell-based; conditions: MT4 cells infected with raltegravir-resistant HIV-1 1556-1, read-out: TC50 (the source's name)
[16] = Cytotoxicity against human MT4 cells infected with raltegravir-resistant Human immunodeficiency virus 1 4736-2; type: cell-based; conditions: MT4 cells infected with raltegravir-resistant HIV-1 4736-2, read-out: TC50 (the source's name)

Compound	Activity [1] [%]	pIC50 [2]	pIC50 [3]	also measured
CC(C)c1c(Cc2ccccc2)n(CCCCc2ccc(F)cc2)c(=O)n(O)c1=O	94	6.25	< 3.95	Activity [4]: 6%
CCc1c(Cc2ccccc2)c(=O)[nH]c(=O)n1COCc1ccc(F)cc1	92			Activity [4]: 10%
CCc1c(Cc2ccccc2)n(Cc2ccccc2)c(=O)n(O)c1=O		< 3.95	< 3.95	
CC(C)c1c(Cc2ccccc2)n(COCc2ccc(F)cc2)c(=O)n(C)c1=O		< 3.95	< 3.95	
CC(C)c1c(Cc2ccccc2)n(COCCc2ccc(F)cc2)c(=O)n(O)c1=O	83	5.80	< 3.95	Activity [4]: 27%
CC(C)c1c(Cc2ccc(F)cc2)n(Cc2ccccc2)c(=O)n(O)c1=O		4.49	< 3.95	
CCc1c(Cc2ccccc2)c(=O)n(O)c(=O)n1COCc1ccccc1		4.44	< 3.95	
CC(C)c1c(Cc2ccccc2)n(COCCCc2ccc(F)cc2)c(=O)n(O)c1=O	92	5.49	< 3.95	Activity [4]: 30%
CCc1c(Cc2ccccc2)c(=O)n(O)c(=O)n1COCc1ccc(F)cc1		4.96	< 3.95	
COn1c(=O)c(C(C)C)c(Cc2ccccc2)n(COCc2ccc(F)cc2)c1=O		< 3.95	< 3.95	
O=c1c2ccccc2n(Cc2ccccc2)c(=O)n1O			< 3.95	
O=c1c2ccccc2n(Cc2ccc(F)cc2)c(=O)n1O			< 3.95	
CC(C)c1c(Cc2ccc(F)cc2)n(Cc2ccc(F)cc2)c(=O)n(O)c1=O		4.14	< 3.95	
CC(C)c1c(Cc2ccccc2)n(COCc2ccc(F)cc2)c(=O)[nH]c1=O		< 3.95	< 3.95	
CC(C)c1c(Cc2ccccc2)n(COCc2ccc(F)cc2F)c(=O)n(O)c1=O	100	5.32	< 3.95	CC50 (CEM-SS): > 100 µM; pEC50 [5]: 5.68; selectivity ratio [6]: > 47
CC(C)c1c(Cc2ccccc2)n(COCc2ccc(F)cc2)c(=O)n(O)c1=O				Ratio [7]: 48; Ratio [8]: 16

Compound	Activity [1] [%]	pIC50 [2]	pIC50 [3]	also measured
CC(C)c1c(Cc2ccccc2)n(COCCCCc2ccc(F)cc2)c(=O)n(O)c1=O	88	5.35	< 3.95	Activity [4]: 12%
Cc1nnc(C(=O)NC(C)(C)c2nc(C(=O)NCc3ccc(F)cc3)c(O)c(=O)n2C)o1 [RALTEGRAVIR]				Ratio IC50 [9]: 139; Ratio IC50 [10]: 8; Ratio IC50 [11]: 24; Ratio EC50 [12]: >855
Cc1cn(Cc2ccc(F)cc2)c(=O)n(O)c1=O		< 3.95	< 3.95	
CC(C)c1c(Cc2ccc(F)cc2)n(COCc2ccc(F)cc2)c(=O)n(O)c1=O		5.26	< 3.95	
Cc1cn(Cc2ccccc2)c(=O)n(O)c1=O		< 3.95	< 3.95	
Cc1cn(COCc2ccccc2)c(=O)n(O)c1=O		4.12	< 3.95	
CC(C)c1c(Cc2ccccc2)n(COCc2cccc(Cl)c2F)c(=O)n(O)c1=O	100	5.64	< 3.95	Ratio IC50 [9]: 14; CC50 [13]: 2 µM; CC50 at 144 h [14]: > 100 µM; pEC50 [5]: 6.02; CC50 [15]: 2 µM; Ratio IC50 [10]: 5; CC50 [16]: 2 µM; selectivity ratio [6]: > 105; Ratio IC50 [11]: 5; Ratio EC50 [12]: >1.7
CC(C)c1c(Cc2ccccc2)n(CCc2ccc(F)cc2)c(=O)n(O)c1=O		4.34	< 3.95	
CCc1c(Cc2ccccc2)n(COCc2ccccc2)c(=O)n(O)c1=O		5.09	< 3.95	
CC(C)c1c(Cc2ccc(F)cc2)n(COCc2ccccc2)c(=O)n(O)c1=O	100	5.14	< 3.95	CC50 (CEM-SS): > 20 µM; pEC50 [5]: 5.96; selectivity ratio [6]: > 18
CCc1c(Cc2ccccc2)c(=O)[nH]c(=O)n1COCc1ccccc1	100			Activity [4]: 48%
CCc1c(Cc2ccccc2)n(Cc2ccc(F)cc2)c(=O)n(O)c1=O		4.62	< 3.95	
CC(C)c1c(Cc2ccccc2)n(Cc2ccccc2)c(=O)n(O)c1=O		4.55	< 3.95	
CC(C)c1c(Cc2ccccc2)n(Cc2ccc(F)cc2)c(=O)n(O)c1=O		4.66	< 3.95	
CC(C)c1c(Cc2ccccc2)n(CCCc2ccc(F)cc2)c(=O)n(O)c1=O	97	6.36	< 3.95	Activity [4]: 12%
